ChEMBL document CHEMBL4823270, “A first-in-class anticancer dual HDAC2/FAK inhibitors bearing hydroxamates/benzamides capped by pyridinyl-1,2,4-triazoles” (Eur J Med Chem, 2021)
The source made the active and inactive calls. No cut-off for these calls is given here.

Columns and labels:
[1] = system: HCT-116; test: Growth inhibition of human HCT-116 cells at 10 uM incubated for 24 hrs by MTT assay relative to control; format: functional; settings: read-out: GI
Procedure, shortened: (§1)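 Cells seeded at 1 × 10^4 per well, cultured overnight, then exposed to 10 μM compound or DMSO (negative control) for 24 h. After a PBS wash, MTT (2 mg/ml) was added for 4 h at 37°C and formazan dissolved in DMSO. OD read at 570 nm. Growth inhibition = 1 − (OD treated/OD control); at least three independent experiments.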

[2] = system: HT-29; test: Growth inhibition of human HT-29 cells at 10 uM incubated for 24 hrs by MTT assay relative to control; format: functional; settings: read-out: GI; procedure, shortened: as §1
[3] = system: K562; test: Growth inhibition of human K562 cells at 10 uM incubated for 24 hrs by MTT assay relative to control; format: functional; settings: read-out: GI; procedure, shortened: as §1
[4] = system: KG-1; test: Growth inhibition of human KG-1 cells at 10 uM incubated for 24 hrs by MTT assay relative to control; format: functional; settings: KG-1, 24 h; procedure, shortened: as §1
[5] = system: A498; test: Growth inhibition of human A498 cells at 10 uM incubated for 24 hrs by MTT assay relative to control; format: functional; settings: read-out: GI; procedure, shortened: as §1
[6] = system: CAKI-1; test: Growth inhibition of human CAKI-1 cells at 10 uM incubated for 24 hrs by MTT assay relative to control; format: functional; settings: read-out: GI; procedure, shortened: as §1
[7] = system: A498; test: Antiproliferative activity against human A498 cells assessed as cell growth inhibition incubated for 24 hrs by MTT assay; format: functional, cell-based; settings: A498, 24 h
[8] = system: CAKI-1; test: Antiproliferative activity against human CAKI-1 cells assessed as cell growth inhibition incubated for 24 hrs by MTT assay; format: functional, cell-based; settings: CAKI-1, 24 h
[9] = biological target: Histone deacetylase 1 (Homo sapiens, UniProt Q13547); test: Inhibition of human full-length recombinant HDAC1 preincubated for 5 mins followed by HDAC substrate addition and further incubated for 45 mins by fluorescence microplate reader assay
Sequence of Histone deacetylase 1 (Q13547 whole entry): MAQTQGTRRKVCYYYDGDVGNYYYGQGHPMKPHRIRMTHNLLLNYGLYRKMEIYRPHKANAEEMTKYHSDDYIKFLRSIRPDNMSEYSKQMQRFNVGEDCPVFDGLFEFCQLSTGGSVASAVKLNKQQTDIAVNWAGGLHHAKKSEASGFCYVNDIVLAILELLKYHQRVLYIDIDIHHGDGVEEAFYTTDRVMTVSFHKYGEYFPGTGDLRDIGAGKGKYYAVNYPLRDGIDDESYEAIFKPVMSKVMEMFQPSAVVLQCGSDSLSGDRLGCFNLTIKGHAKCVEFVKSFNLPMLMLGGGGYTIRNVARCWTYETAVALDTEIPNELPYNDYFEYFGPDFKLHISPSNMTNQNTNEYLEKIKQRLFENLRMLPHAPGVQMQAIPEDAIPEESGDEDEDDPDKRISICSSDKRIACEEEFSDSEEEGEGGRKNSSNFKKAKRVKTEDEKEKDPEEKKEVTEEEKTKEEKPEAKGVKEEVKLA

[10] = biological target: T1, Histone deacetylase 2 (Homo sapiens, UniProt Q92769); test: Inhibition of human full-length recombinant HDAC2 preincubated for 5 mins followed by HDAC substrate addition and further incubated for 45 mins by fluorescence microplate reader assay
T1 sequence (Q92769 whole entry): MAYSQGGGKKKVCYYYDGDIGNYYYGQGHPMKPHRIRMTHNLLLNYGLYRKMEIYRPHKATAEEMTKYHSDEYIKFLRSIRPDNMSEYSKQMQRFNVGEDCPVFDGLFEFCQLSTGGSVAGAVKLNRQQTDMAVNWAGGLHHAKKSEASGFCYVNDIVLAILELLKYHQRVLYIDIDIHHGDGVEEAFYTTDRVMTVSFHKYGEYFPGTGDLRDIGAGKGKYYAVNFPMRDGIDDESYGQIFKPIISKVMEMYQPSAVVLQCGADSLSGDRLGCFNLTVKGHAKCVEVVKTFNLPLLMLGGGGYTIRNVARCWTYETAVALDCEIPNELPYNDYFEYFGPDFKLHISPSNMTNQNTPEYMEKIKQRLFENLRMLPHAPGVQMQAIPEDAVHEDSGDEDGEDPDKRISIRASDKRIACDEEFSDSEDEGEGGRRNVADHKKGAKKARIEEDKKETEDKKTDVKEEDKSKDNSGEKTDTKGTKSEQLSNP

[11] = biological target: Histone deacetylase 3 (Homo sapiens, UniProt O15379); test: Inhibition of human full-length recombinant HDAC3 preincubated for 5 mins followed by HDAC substrate addition and further incubated for 45 mins by fluorescence microplate reader assay
Sequence of Histone deacetylase 3 (O15379 whole entry): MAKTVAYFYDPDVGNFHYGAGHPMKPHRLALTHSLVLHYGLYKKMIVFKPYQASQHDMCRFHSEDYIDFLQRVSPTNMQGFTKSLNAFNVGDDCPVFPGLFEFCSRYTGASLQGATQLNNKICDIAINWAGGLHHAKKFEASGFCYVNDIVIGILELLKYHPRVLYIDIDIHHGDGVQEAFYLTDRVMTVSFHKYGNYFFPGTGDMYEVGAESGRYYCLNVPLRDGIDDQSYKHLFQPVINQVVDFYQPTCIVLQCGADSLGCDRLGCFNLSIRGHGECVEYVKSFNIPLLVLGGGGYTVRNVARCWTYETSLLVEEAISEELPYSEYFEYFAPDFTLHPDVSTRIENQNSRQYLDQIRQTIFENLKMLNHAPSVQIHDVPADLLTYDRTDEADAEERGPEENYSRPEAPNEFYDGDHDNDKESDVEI

[12] = biological target: T2, Protein deacetylase HDAC6 (Homo sapiens, UniProt Q9UBN7); test: Inhibition of human full-length recombinant HDAC6 preincubated for 5 mins followed by HDAC substrate addition and further incubated for 45 mins by fluorescence microplate reader assay
T2 sequence (Q9UBN7 whole entry): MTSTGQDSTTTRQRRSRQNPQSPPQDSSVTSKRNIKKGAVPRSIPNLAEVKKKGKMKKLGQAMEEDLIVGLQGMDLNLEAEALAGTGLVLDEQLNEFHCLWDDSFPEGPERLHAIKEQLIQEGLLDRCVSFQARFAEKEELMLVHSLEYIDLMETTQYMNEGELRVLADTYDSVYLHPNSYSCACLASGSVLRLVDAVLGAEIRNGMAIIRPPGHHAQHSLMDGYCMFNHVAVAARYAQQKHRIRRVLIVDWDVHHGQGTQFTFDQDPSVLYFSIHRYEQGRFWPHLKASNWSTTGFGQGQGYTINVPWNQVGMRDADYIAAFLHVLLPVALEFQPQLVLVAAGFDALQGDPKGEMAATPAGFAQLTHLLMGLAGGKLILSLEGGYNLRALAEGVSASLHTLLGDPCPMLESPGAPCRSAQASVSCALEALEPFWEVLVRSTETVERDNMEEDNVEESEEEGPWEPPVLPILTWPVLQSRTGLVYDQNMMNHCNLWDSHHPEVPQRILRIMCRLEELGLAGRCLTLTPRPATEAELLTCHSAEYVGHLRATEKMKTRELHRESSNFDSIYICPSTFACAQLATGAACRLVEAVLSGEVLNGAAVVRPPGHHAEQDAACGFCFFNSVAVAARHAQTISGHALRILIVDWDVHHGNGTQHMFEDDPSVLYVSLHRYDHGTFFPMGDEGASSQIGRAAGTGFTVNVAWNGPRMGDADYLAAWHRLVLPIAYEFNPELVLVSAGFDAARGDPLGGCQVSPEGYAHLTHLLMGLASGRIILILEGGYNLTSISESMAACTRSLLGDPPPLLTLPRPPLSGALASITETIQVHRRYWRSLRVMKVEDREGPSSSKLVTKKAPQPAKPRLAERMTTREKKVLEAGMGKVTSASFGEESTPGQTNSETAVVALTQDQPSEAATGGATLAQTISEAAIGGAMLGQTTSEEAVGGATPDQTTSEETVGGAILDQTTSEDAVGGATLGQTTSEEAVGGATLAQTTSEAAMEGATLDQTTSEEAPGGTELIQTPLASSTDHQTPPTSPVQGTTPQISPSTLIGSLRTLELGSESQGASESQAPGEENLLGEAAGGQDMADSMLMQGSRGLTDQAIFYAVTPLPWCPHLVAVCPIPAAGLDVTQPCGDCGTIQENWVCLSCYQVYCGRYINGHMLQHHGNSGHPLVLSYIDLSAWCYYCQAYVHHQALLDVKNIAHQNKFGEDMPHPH

[13] = biological target: T3, Histone deacetylase 8 (Homo sapiens, UniProt Q9BY41); test: Inhibition of human full-length recombinant C-terminal His-tagged HDAC8 expressed in baculovirus infected Sf9 insect cells preincubated for 5 mins followed by HDAC substrate addition and further incubated for 45 mins by fluorescence microplate reader assay
T3 sequence (Q9BY41 whole entry): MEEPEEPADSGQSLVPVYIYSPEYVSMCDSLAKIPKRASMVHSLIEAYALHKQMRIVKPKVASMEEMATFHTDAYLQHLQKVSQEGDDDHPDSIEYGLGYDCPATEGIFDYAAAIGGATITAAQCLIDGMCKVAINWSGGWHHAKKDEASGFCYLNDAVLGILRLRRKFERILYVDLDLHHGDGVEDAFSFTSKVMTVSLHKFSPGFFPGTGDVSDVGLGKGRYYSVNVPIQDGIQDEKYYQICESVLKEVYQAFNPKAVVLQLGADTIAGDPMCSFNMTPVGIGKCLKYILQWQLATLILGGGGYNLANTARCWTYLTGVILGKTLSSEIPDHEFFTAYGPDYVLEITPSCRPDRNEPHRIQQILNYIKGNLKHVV

[14] = biological target: T4, Focal adhesion kinase 1 (Homo sapiens, UniProt Q05397); test: Inhibition of FAK (unknown origin) by FRET-based Z'-Lyte assay
Procedure, shortened: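 Recombinant FAK kinase activity measured with the FRET-based Z'-LYTE format; the same platform was used for a kinase panel (FAK, FLT, FRK, IGF-1R, BTK). IC50 values determined.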
Target sequence in this assay (Q05397 whole entry): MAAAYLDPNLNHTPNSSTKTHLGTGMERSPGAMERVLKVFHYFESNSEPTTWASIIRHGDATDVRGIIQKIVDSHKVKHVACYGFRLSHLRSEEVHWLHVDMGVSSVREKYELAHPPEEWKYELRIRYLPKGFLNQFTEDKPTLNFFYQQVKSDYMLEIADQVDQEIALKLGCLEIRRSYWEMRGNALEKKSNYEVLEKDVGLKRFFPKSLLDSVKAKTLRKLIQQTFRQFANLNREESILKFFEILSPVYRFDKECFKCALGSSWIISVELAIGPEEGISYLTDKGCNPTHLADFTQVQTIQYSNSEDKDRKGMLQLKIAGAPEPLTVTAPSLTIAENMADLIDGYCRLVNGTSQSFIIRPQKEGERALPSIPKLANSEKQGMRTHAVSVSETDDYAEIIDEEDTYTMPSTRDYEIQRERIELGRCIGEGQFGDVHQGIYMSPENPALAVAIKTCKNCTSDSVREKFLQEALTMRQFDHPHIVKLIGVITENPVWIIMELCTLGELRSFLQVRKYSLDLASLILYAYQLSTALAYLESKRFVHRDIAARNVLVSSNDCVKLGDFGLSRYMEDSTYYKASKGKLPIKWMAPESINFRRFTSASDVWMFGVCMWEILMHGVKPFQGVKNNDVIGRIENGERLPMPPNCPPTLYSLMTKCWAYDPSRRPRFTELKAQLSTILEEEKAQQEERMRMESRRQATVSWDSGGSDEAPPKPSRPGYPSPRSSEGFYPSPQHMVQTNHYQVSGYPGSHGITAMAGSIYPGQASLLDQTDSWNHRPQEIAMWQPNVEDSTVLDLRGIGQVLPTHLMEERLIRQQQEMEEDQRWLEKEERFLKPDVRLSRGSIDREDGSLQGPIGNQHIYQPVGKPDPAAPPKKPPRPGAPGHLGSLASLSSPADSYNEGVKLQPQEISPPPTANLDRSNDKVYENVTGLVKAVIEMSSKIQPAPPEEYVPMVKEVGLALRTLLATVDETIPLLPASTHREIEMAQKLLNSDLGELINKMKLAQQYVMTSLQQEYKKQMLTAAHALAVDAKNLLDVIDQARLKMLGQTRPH

[15] = biological target: T1, Histone deacetylase 2; test: Inhibition of HDAC2 in human A498 cells assessed as reduction in HDAC2 expression by Western blot analysis; format: cell-based
Procedure, shortened: (§2)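 40 μg protein (Bradford) resolved by SDS-PAGE, transferred to PVDF, blocked 1 h in milk or BSA. Primary antibody overnight, HRP secondary 1 h, ECL detection; β-actin as loading control.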

[16] = biological target: T1, Histone deacetylase 2; test: Inhibition of HDAC2 in human CAKI-1 cells assessed as reduction in HDAC2 expression by Western blot analysis; format: cell-based; procedure, shortened: as §2
[17] = biological target: T4, Focal adhesion kinase 1; test: Inhibition of FAK in human A498 cells assessed as reduction in FAK phosphorylation by Western blot analysis; format: cell-based; procedure, shortened: as §2
Target sequence in this assay (Q05397 2-1052 limits assumed): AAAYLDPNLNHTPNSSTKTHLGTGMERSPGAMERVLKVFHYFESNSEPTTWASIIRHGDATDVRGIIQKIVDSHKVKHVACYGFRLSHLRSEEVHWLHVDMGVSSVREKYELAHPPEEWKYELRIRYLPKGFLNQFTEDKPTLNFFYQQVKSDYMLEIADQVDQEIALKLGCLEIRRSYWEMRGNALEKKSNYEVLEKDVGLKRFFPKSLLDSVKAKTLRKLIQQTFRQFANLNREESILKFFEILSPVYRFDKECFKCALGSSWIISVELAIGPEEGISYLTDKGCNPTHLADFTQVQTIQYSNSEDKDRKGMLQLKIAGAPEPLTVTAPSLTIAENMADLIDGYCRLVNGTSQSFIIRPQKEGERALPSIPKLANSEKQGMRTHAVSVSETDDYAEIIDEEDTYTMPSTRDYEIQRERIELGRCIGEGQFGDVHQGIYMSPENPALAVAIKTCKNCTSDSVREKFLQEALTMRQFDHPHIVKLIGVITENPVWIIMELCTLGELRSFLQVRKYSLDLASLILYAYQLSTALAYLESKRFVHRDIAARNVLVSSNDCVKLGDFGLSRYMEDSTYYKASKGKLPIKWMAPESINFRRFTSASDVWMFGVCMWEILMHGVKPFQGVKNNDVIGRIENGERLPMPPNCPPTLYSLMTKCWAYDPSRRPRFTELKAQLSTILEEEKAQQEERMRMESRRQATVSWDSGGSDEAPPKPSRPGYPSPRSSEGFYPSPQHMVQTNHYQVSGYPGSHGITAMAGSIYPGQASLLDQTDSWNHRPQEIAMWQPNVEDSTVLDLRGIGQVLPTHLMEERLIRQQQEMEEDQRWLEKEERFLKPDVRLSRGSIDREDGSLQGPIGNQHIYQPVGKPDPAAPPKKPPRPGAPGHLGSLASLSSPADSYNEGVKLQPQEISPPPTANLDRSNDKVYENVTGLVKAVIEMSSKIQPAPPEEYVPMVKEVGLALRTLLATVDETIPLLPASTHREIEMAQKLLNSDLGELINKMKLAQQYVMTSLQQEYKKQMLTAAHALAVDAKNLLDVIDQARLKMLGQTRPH

[18] = biological target: T4, Focal adhesion kinase 1; test: Inhibition of FAK in human CAKI-1 cells assessed as reduction in FAK phosphorylation by Western blot analysis; format: cell-based; procedure, shortened: as §2
Target sequence in this assay (Q05397 2-1052 limits assumed): as above

SMILES	inhibition of growth at 10 µM [1]	inhibition of growth at 10 µM [2]	inhibition of growth at 10 µM [3]	inhibition in vitro at 10 µM [4]	inhibition of growth at 10 µM [5]	inhibition of growth at 10 µM [6]	IC50 [7]	IC50 [8]	IC50 [9]	IC50 [10]	IC50 [11]	IC50 [12]	IC50 [13]	IC50 [14]	inhibition [15]	inhibition [16]	inhibition [17]	inhibition [18]
C=CCn1c(SCCCCCC(=O)Nc2ccccc2N)nnc1-c1ccncc1	90.5%	95.5%	86.4%	94.2%	97.7%	95.4%	1.19 µM	1.34 µM	31 µM	1.4 µM	11 µM	9.79 µM	5.86 µM	14.3 nM	Active	Active	Active	Active
CCn1c(SCc2ccc(C(=O)Nc3ccccc3N)cc2)nnc1-c1ccncc1	1.85%	1.22%	8.67%	5.91%	1.18%	12.1%	124 µM	80.7 µM	> 300 µM	40.1 µM	> 300 µM	> 300 µM	> 300 µM	112 nM	–	–	–	–
O=C(NO)c1ccc(CSc2nnc(-c3ccncc3)n2-c2ccccc2)cc1	29.3%	42.7%	39.1%	50.9%	56.9%	61.9%	8.76 µM	7.13 µM	15 µM	9.76 µM	18 µM	6.93 µM	12.8 µM	22.4 nM	–	–	–	–
Cn1c(SCCCCCC(=O)Nc2ccccc2N)nnc1-c1ccncc1	54.4%	71.4%	44.9%	63.1%	45.3%	50.8%	13.4 µM	9.87 µM	40.2 µM	14.4 µM	84.1 µM	14.2 µM	7.28 µM	57.1 nM	–	–	–	–
CCn1c(SCc2ccc(C(=O)NO)cc2)nnc1-c1ccncc1	1.03%	8.34%	14.3%	7.12%	1.67%	9.34%	203 µM	322 µM	> 300 µM	30.4 µM	174 µM	> 300 µM	> 300 µM	254 nM	–	–	–	–
CCn1c(SCCCCCC(=O)NO)nnc1-c1ccncc1	21.4%	9.15%	4.09%	17.3%	5.26%	2.06%	149 µM	112 µM	76.3 µM	28.9 µM	> 300 µM	270 µM	> 300 µM	124 nM	–	–	–	–
C=CCn1c(SCc2ccc(C(=O)NO)cc2)nnc1-c1ccncc1	44.1%	25.3%	36.1%	62%	44.9%	50.2%	13.2 µM	9.56 µM	19.6 µM	11.2 µM	20.7 µM	9.86 µM	28.4 µM	46.1 nM	–	–	–	–
